Measured values reported in ChEMBL document CHEMBL3091322 (J Med Chem, 2013).

How the values were obtained:
[1] = target: T1, Sodium-dependent serotonin transporter (Homo sapiens, UniProt P31645); details: COS-7
Target sequence in this assay (P31645 whole entry, looked up): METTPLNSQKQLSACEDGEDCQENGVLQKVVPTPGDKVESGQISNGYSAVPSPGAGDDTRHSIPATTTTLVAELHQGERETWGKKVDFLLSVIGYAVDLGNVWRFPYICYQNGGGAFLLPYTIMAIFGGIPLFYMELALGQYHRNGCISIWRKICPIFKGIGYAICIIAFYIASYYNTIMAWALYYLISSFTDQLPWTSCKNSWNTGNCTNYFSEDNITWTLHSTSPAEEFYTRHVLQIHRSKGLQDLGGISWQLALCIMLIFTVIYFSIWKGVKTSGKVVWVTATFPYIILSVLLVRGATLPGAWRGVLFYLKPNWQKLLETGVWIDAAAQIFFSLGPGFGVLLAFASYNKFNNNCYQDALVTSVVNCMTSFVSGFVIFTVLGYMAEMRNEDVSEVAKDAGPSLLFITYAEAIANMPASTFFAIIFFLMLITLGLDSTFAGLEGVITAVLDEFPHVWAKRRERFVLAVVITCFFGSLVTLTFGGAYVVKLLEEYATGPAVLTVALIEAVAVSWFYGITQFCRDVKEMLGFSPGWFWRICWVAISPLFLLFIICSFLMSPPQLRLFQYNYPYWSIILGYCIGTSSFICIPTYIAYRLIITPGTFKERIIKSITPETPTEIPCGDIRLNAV

[2] = species: Rattus norvegicus; assay: Displacement of [3H]nisoxetine from Sprague-Dawley rat brain frontal cortex NET at 10 uM by scintillation counting analysis; assay type: tissue-based
Procedure, shortened: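 Rat frontal cortex membranes (8 mg original wet weight) in Tris/NaCl/KCl buffer, pH 7.4, with 0.5 nM [3H]nisoxetine for 180 min at 0–4°C. Single test concentration of 10 µM. Nonspecific binding defined with desipramine. Filtration on GF/B filters, then scintillation counting. Result reported as percent displacement.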

[3] = Displacement of [3H]nisoxetine from Sprague-Dawley rat brain frontal cortex NET by scintillation counting analysis; assay type: tissue-based
Procedure, shortened: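 Frontal cortex membranes from male Sprague-Dawley rats incubated with 0.5 nM [3H]nisoxetine for 180 min at 0–4°C in pH 7.4 Tris/NaCl/KCl buffer. Desipramine used for nonspecific binding. Full concentration curves run for compounds giving >70% displacement at 10 µM. Filtration and scintillation counting; Ki calculated.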

[4] = target: T1, Sodium-dependent serotonin transporter; assay: biochemical; assay type: cell-based, COS-7
Target sequence in this assay (P31645 whole entry): as the sequence (P31645 whole entry, looked up) above

[5] = target: Sodium-dependent serotonin transporter (Rattus norvegicus, UniProt P31652); assay: Displacement of [3H]citalopram from Sprague-Dawley rat brain stem SERT site S1 by scintillation counting analysis
[6] = target: Sodium-dependent serotonin transporter (Rattus norvegicus) (UniProt P31652); assay: Displacement of [3H]citalopram from Sprague-Dawley rat brain stem SERT site S1 at 10 uM by scintillation counting analysis; assay type: tissue-based
[7] = species: Rattus norvegicus; assay: Selectivity ratio of Ki for Sprague-Dawley rat brain frontal cortex NET to Ki for Sprague-Dawley rat brain stem SERT; assay type: tissue-based

Sodium-dependent serotonin transporter (Rattus norvegicus, UniProt P31652), sequence (P31652 whole entry): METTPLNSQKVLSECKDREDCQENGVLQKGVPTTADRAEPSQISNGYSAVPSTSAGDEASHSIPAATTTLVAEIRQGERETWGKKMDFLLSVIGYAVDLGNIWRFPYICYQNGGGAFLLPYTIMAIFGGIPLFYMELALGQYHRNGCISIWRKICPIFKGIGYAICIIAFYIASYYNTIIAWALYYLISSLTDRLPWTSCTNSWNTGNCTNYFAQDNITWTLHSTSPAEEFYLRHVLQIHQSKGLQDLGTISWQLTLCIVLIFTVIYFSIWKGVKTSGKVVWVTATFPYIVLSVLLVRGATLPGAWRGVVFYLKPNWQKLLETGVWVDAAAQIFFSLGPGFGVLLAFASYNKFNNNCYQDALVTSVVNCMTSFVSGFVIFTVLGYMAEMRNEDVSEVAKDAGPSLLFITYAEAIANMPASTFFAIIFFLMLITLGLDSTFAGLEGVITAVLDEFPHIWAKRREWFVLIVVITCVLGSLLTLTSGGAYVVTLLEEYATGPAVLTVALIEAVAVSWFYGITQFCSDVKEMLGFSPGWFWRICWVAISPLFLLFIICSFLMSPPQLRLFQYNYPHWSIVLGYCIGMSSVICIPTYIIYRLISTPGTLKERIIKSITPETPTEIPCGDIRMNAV
Sodium-dependent serotonin transporter (Rattus norvegicus), sequence (P31652 whole entry): as above

Row | inhibition [2] [%] | Structure (SMILES) | Ki [3] [µM] | also measured
1 | 44 | CN(C)CCCC1(c2ccc(/C=C/c3ccccc3)cc2)OCc2cc(C#N)ccc21 (racemic) |  | T1/2 [1]: 44 min
2 |  | CN(C)CCCC1(c2ccc(F)cc2)OCc2cc(CNCc3coc4ccccc34)ccc21 (racemic) | 0.284 | 
3 |  | CN(C)CCCC1(c2ccc(F)cc2)OCc2cc(-c3ccc([N+](=O)[O-])cc3)ccc21 (racemic) | 8.28 | 
4 | 31.2 | CN(CCCC1(c2ccc(F)cc2)OCc2cc(C#N)ccc21)Cc1ccnc2ccccc12 (stereo not drawn) |  | 
5 | 42 | CN(C)CCCC1(c2ccc(F)cc2)OCc2cc(-c3ccc(N)cc3)ccc21 (racemic) |  | 
6 |  | CN(C)CCCC1(c2ccc(F)cc2)COc2ccc(Br)cc21 (racemic) | 4.97 | 
7 |  | COc1ccc2[nH]cc(CN(C)CCCC3(c4ccc(F)cc4)OCc4cc(C#N)ccc43)c2c1 (racemic) | 5.09 | 
8 | 66.9 | CN(C)CCCC1(c2ccc(F)cc2)OCc2cc(CNCc3ccc4c(c3)COC4(CCCN(C)C)c3ccc(F)cc3)ccc21 (racemic) |  | 
9 | 19.7 | CN(C)CCCC1(c2ccc(F)cc2)OCc2cc(CN3CCN(c4cccc(Cl)c4Cl)CC3)ccc21 (racemic) |  | 
10 | 33.2 | CN(C)CCCC1(c2ccc(F)cc2)OCc2cc(CN)ccc21 (racemic) |  | 
11 | 39.7 | COc1ccccc1N1CCN(Cc2ccc3c(c2)COC3(CCCN(C)C)c2ccc(F)cc2)CC1 (racemic) |  | 
12 |  | CN(C)CCCC1(c2ccc(F)cc2)OCc2cc(/C=C/Cc3ccccc3)ccc21 (racemic) | 4.75 | 
13 | 17 | CN(C)CCCC(O)(c1ccc(Br)cc1)c1ccc(C#N)cc1CO (racemic) |  | 
14 |  | CN(C)CCCC1(c2ccc(-c3cccc(N)c3)cc2)OCc2cc(C#N)ccc21 (racemic) | 7.02 | 
15 |  | CN(C)CCCC1(c2ccc(F)cc2)OCc2cc(/C=C/c3ccccc3)ccc21 (single isomer, unassigned; (+)) |  | IC50 [4]: 3.4 µM
16 | 60.4 | CCCN(C)CCCC1(c2ccc(F)cc2)OCc2cc(C#N)ccc21 (racemic) |  | Ki [5]: 0.118 µM; inhibition [6]: > 70%
17 |  | CN(C)CCCC1(c2ccc(F)cc2)OCc2cc(CNCc3ccc4c(c3)Cc3ccccc3-4)ccc21 (racemic) | 2.33 | Ratio Ki [7]: 99; Ki [5]: 0.0236 µM; inhibition [6]: > 70%

Row | inhibition [2] [%] | Structure (SMILES) | Ki [3] [µM] | also measured
18 |  | CN(C)CCCC1(c2ccc(F)cc2)OCc2c(I)cccc21 (racemic) | 11.3 | 
19 |  | CN(CCCC1(c2ccc(F)cc2)OCc2cc(C#N)ccc21)Cc1c[nH]c2ccccc12 (racemic) | 1.3 | 
20 |  | CN(C)CCCC1(c2ccc(F)cc2)OCc2cc(C(N)=O)ccc21 (racemic) | 0.123 | 
21 |  | CN(C)CCCC1(c2ccc(F)cc2)OCc2cc(CN3CCOCC3)ccc21 (racemic) | > 80 | Ki [5]: 0.0136 µM; inhibition [6]: > 70%
22 | 62.9 | CN(CCCC1(c2ccc(F)cc2)OCc2cc(C#N)ccc21)Cc1csc2ccccc12 (racemic) |  | 
23 |  | CCCCN(C)CCCC1(c2ccc(F)cc2)OCc2cc(C#N)ccc21 (racemic) | 0.276 | Ki [5]: 0.0616 µM; inhibition [6]: > 70%
24 |  | CN(C)CCCC1(c2ccc(-c3cccc(C#N)c3)cc2)OCc2cc(C#N)ccc21 (racemic) | 2.8 | 
25 |  | CN(C)CCCC1(c2ccc(F)cc2)OCc2cc(CNCc3ccc4ccccc4c3)ccc21 (racemic) | 0.653 | 
26 |  | CN(CCCC1(c2ccc(F)cc2)OCc2cc(C#N)ccc21)C1CC=C(c2c[nH]c3ccccc23)CC1 (racemic) | 1.02 | 
27 |  | CN(CCCC1(c2ccc(F)cc2)OCc2cc(C#N)ccc21)Cc1coc2ccccc12 (racemic) | 0.265 | 
28 |  | CN(CCCC1(c2ccc(F)cc2)OCc2cc(C#N)ccc21)Cc1ccc(N(C)C)cc1 (racemic) | 1.38 | 
29 | 45 | CN(C)CCCC1(c2ccc(Br)cc2)OCc2cc(C#N)ccc21 (racemic) |  | 
30 |  | CN(C)CCCC1(c2ccc(F)cc2)OCc2cc(CN3CCN(c4ccccc4)CC3)ccc21 (racemic) | 11.1 | 
31 |  | CN(CCCC1(c2ccc(F)cc2)OCc2cc(C#N)ccc21)CCc1ccccc1 (racemic) | 0.179 | Ratio Ki [7]: 4.4; Ki [5]: 0.0409 µM; inhibition [6]: > 70%; IC50 [4]: 5.3 µM
32 |  | CN(CCCCc1ccccc1)CCCC1(c2ccc(F)cc2)OCc2cc(C#N)ccc21 (racemic) | 0.448 | 
33 |  | CN(CCCC1(c2ccc(F)cc2)OCc2cc(C#N)ccc21)Cc1ccc2ccccc2c1 (racemic) | 0.272 | 

Row | Structure (SMILES) | inhibition [2] [%] | Ki [3] [µM] | also measured
34 | COC(=O)c1ccc2c(c1)COC2(CCCN(C)C)c1ccc(F)cc1 (racemic) | 64.3 |  | 
35 | CN(C)CCCC1(c2ccc(F)cc2)OCc2cc(C=O)ccc21 (racemic) | 46.1 |  | 
36 | CN(CCCC1(c2ccc(F)cc2)OCc2cc(C#N)ccc21)CC1CC1 (racemic) | 69.8 |  | 
37 | CN(C)CCCC1(c2ccc(F)cc2)OCc2cc(CN3CCCCC3)ccc21 (racemic) | 29.3 |  | 
38 | CN(CCN)CCCC1(c2ccc(F)cc2)OCc2cc(C#N)ccc21 (racemic) | 20.2 |  | 
39 | CN(CCCC1(c2ccc(F)cc2)OCc2cc(C#N)ccc21)Cc1ccc2c(c1)Cc1ccccc1-2 (racemic) | 60.3 |  | Ki [5]: 0.019 µM; inhibition [6]: > 70%
40 | CN(CCCC1(c2ccc(F)cc2)OCc2cc(C#N)ccc21)Cc1ccncc1 (racemic) | 28.1 |  | 
41 | CN(C)CCCC1(c2ccc(F)cc2)OCc2cc(CN(C)CCCC3(c4ccc(F)cc4)OCc4cc(C#N)ccc43)ccc21 (racemic) | 65.1 |  | 
42 | CN(C)CCCC1(c2ccc(F)cc2)OCc2cc(CN(C)C)ccc21 (racemic) | 21.9 |  | 
